Calls of active or inactive are those of the source.
Key:
P388 [1] = experiment: Antitumor activity against mouse P388 cells allografted in mouse assessed as increase of median life span at 200 mg/kg, ip on day 1, 5 and 9 measured up to 60 days relative to control; type: functional; settings: route intraperitoneal
In short: (§1)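 BDF1 or CDF1 mice inoculated ip with ascitic P388 leukemia cells. Dosing ip on days 1, 5 and 9. Deaths recorded for 60 days; % increase in median life span over controls. "Cures" are survivors/total at 60 days.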

B16 [2] = experiment: Antitumor activity against mouse B16 cells allografted in BDF1 mouse assessed as increase of median life span at 50 mg/kg, ip on day 1 to 9 measured up to 80 days relative to control; type: functional; settings: route intraperitoneal
In short: (§2)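 BDF1 mice implanted ip with a homogenate from 0.05 g of B16 tumor. Test agent given ip on days 1-9. Deaths recorded for 80 days. Result is % increase in median life span over untreated controls. "Cures" are survivors/total at 80 days.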

B16 [3] = experiment: Antitumor activity against mouse B16 cells allografted in BDF1 mouse assessed as disease cure at 50 mg/kg, ip on day 1 to 9 measured up to 80 days; type: functional, organism-based; parameters: dose 50 mg/kg
In short: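 BDF1 mice implanted ip with homogenate from 0.05 g of B16 tumor, then dosed ip on days 1-9. Deaths recorded for 80 days; "cures" scored as survivors/total at 80 days.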

P388 [4] = experiment: Antitumor activity against mouse P388 cells allografted in mouse assessed as disease cure at 200 mg/kg, ip on day 1, 5 and 9 measured up to 60 days; type: functional, organism-based; parameters: dose 200 mg/kg
In short: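 BDF1 or CDF1 mice inoculated ip with ascitic P388 leukemia cells, dosed ip on days 1, 5 and 9. Deaths recorded for 60 days; "cures" taken as number of survivors/total at 60 days.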

P388 [5] = experiment: Antitumor activity against mouse P388 cells allografted in mouse assessed as disease cure at 100 mg/kg, ip on day 1, 5 and 9 measured up to 60 days; type: functional, organism-based; parameters: dose 100 mg/kg
In short: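 BDF or CDF1 mice injected ip with ascitic leukemia cells, then dosed ip on days 1, 5 and 9. Deaths recorded for 60 days. Read-outs: percent increase in median life span over controls, and "cures" as survivors/total at 60 days.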

P388 [6] = experiment: Antitumor activity against mouse P388 cells allografted in mouse assessed as increase of median life span at 100 mg/kg, ip on day 1, 5 and 9 measured up to 60 days relative to control; type: functional; settings: route intraperitoneal
P388 [7] = experiment: Antitumor activity against mouse P388 cells allografted in mouse assessed as increase of median life span at 50 mg/kg, ip on day 1, 5 and 9 measured up to 60 days relative to control; type: functional; settings: route intraperitoneal; in short: as §1
[8] = Toxicity in […] assessed as maximum tolerated dose administered as once each 4 days for 3 total injection; type: organism-based, P388; settings: mouse, in vivo, ip
[9] = Therapeutic index, ratio of MTD for mouse P388 cells allografted ip dosed mouse to MED for mouse P388 cells allografted in ip dosed mouse administered as single dose; type: organism-based; settings: in vivo, read-out: TI
In short: (§3)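 Therapeutic index is MTD/MED for ip dosing, either single or once every 4 days ×3. MTD is the 10% lethal dose in normal mice over 21 days. MED is the dose giving a 40% life-span increase in P388-bearing mice. Both come from log dose-response regression lines.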

P388 [10] = experiment: Antitumor activity against mouse P388 cells allografted in ip dosed mouse assessed as minimum effective dose administered as once each 4 days for 3 total injection; type: functional; settings: 96 h, read-out: MED
In short: (§4)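 Drug given ip to P388 tumor-bearing mice, either once as a single dose or once each 4 days for three injections. Minimum effective dose defined as the dose giving 40% increase in life span over control, read from regression lines of log dose-response data.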

[11] = Therapeutic index, ratio of MTD for mouse P388 cells allografted ip dosed mouse to MED for mouse P388 cells allografted in ip dosed mouse administered as once each 4 days for 3 total injection; type: organism-based; settings: in vivo, read-out: TI; in short: as §3
P388 [12] = experiment: Antitumor activity against mouse P388 cells allografted in ip dosed mouse assessed as dose providing 40% increase in life span administered as once each 4 days for 3 total injection; type: functional
In short: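 P388 tumor-bearing mice dosed ip, either once as a single dose or once every 4 days for three injections. It was read from regression lines of log dose-response data.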

P388 [13] = experiment: Antitumor activity against mouse P388 cells allografted in ip dosed mouse assessed as minimum effective dose administered as single dose; type: functional; settings: read-out: MED; in short: as §4
[14] = Toxicity in […] assessed as maximum tolerated dose administered as single dose; type: organism-based, P388; settings: mouse, in vivo, ip
B16 [15] = experiment: Antitumor activity against mouse B16 cells allografted in BDF1 mouse assessed as increase of median life span at 12.5 mg/kg, ip on day 1 to 9 measured up to 80 days relative to control; type: functional; settings: route intraperitoneal
B16 [16] = experiment: Antitumor activity against mouse B16 cells allografted in BDF1 mouse assessed as increase of median life span at 6.2 mg/kg, ip on day 1 to 9 measured up to 80 days relative to control; type: functional; settings: route intraperitoneal; in short: as §2
P388 [17] = experiment: Antitumor activity against mouse P388 cells allografted in mouse assessed as increase of median life span at 25 mg/kg, ip on day 1, 5 and 9 measured up to 60 days relative to control; type: functional; settings: route intraperitoneal; in short: as §1

| SMILES | ILS at 200 mg/kg (P388 [1]) | ILS at 50 mg/kg (B16 [2]) | Activity (B16 [3]) | Activity (P388 [4]) | further results |
| --- | --- | --- | --- | --- | --- |
| CCN1CCCC1CNc1ccc(NCC2CCCN2CC)c2c1C(=O)c1c(O)ccc(O)c1C2=O (stereo not given) | 45% | 30% | inactive | inactive | – |
| CCN(CC)CCCC(C)Nc1ccc(NC(C)CCCN(CC)CC)c2c1C(=O)c1c(O)ccc(O)c1C2=O (stereo not given) | – | 0% | inactive | – | Activity (P388 [5]): inactive; ILS at 100 mg/kg (P388 [6]): 30% |
| CN(C)CCNc1ccc(NCCN(C)C)c2c1C(=O)c1cc(Cl)c(Cl)cc1C2=O | 0% | – | – | inactive | – |
| CCCNCCNc1ccc(NCCNCCC)c2c1C(=O)c1c(O)ccc(O)c1C2=O | – | 0% | inactive | – | ILS at 50 mg/kg (P388 [7]): 36% |
| CC(=O)NCCNc1ccc(NCCNC(C)=O)c2c1C(=O)c1c(O)ccc(O)c1C2=O | 0% | 0% | inactive | – | – |
| O=C1c2ccccc2C(=O)c2c(NCCO)ccc(NCCO)c21 | – | – | – | – | ILS at 100 mg/kg (P388 [6]): 0% |
| CN(C)CCNc1ccc(NCCN(C)C)c2c1C(=O)c1ccccc1C2=O | – | 39% | – | – | ILS at 100 mg/kg (P388 [6]): 68% |
| CCN(CC)CCNc1ccc(NCCN(CC)CC)c2c1C(=O)c1ccccc1C2=O | 40% | – | – | inactive | – |
| CN(C)CCCCCNc1ccc(NCCCCCN(C)C)c2c1C(=O)c1ccccc1C2=O | 0% | – | – | inactive | – |
| CN(CCNc1ccc(NCCN(C)c2ccccc2)c2c1C(=O)c1c(O)ccc(O)c1C2=O)c1ccccc1 | 0% | 0% | inactive | inactive | – |
| CN(Cc1cnc2nc(N)nc(N)c2n1)c1ccc(C(=O)N[C@@H](CCC(=O)O)C(=O)O)cc1 [METHOTREXATE] | – | – | – | – | MTD at 96 h [8]: 17.5 mg/kg; selectivity ratio [9]: 4; minimal effective dose (P388 [10]): 1.5 mg/kg; selectivity ratio at 96 h [11]: 11; Activity (P388 [12]): 102 mg/kg; minimal effective dose (P388 [13]): 27.9 mg/kg; MTD [14]: 108 mg/kg |
| Nc1ccc(N)c2c1C(=O)c1ccccc1C2=O | – | – | – | – | Activity (P388 [5]): inactive; ILS at 100 mg/kg (P388 [6]): 0% |
| CNCCNCCNc1ccc(NCCNCCNC)c2c1C(=O)c1c(O)ccc(O)c1C2=O | – | 122% | inactive | – | ILS at 100 mg/kg (P388 [6]): 120% |
| CN(C)CCNc1ccc(NCCN(C)C)c2c1C(=O)c1c(O)ccc(O)c1C2=O | – | – | – | – | ILS at 12.5 mg/kg (B16 [15]): 70%; ILS at 50 mg/kg (P388 [7]): 122% |
| CNCCNc1ccc(NCCNC)c2c1C(=O)c1ccccc1C2=O | – | – | – | – | ILS at 6.2 mg/kg (B16 [16]): 114%; ILS at 25 mg/kg (P388 [17]): 144% |
| O=P1(N(CCCl)CCCl)NCCCO1 (stereo not given) [CYCLOPHOSPHAMIDE ANHYDROUS] | – | – | – | – | MTD at 96 h [8]: 100 mg/kg; selectivity ratio [9]: 13; minimal effective dose (P388 [10]): 12 mg/kg; selectivity ratio at 96 h [11]: 8; Activity (P388 [12]): 142 mg/kg; minimal effective dose (P388 [13]): 26.3 mg/kg; MTD [14]: 350 mg/kg |

| SMILES | ILS at 200 mg/kg (P388 [1]) | ILS at 50 mg/kg (B16 [2]) | Activity (B16 [3]) | Activity (P388 [4]) | further results |
| --- | --- | --- | --- | --- | --- |
| CCNc1ccc(NCC)c2c1C(=O)c1ccccc1C2=O | – | – | – | – | ILS at 100 mg/kg (P388 [6]): 0% |
| CN(C)CCCCCNc1ccc(NCCCCCN(C)C)c2c1C(=O)c1c(O)ccc(O)c1C2=O | 0% | 0% | inactive | inactive | – |
| CCCCN(CCCC)CCNc1ccc(NCCN(CCCC)CCCC)c2c1C(=O)c1c(O)ccc(O)c1C2=O | 0% | 0% | inactive | inactive | – |
| O=C1c2c(O)ccc(O)c2C(=O)c2c(NCCCN3CCOCC3)ccc(NCCCN3CCOCC3)c21 | 40% | 0% | inactive | inactive | – |
| CN(C)CCCCNc1ccc(NCCCCN(C)C)c2c1C(=O)c1c(O)ccc(O)c1C2=O | 0% | 0% | inactive | inactive | – |
| O=C1c2c(O)ccc(O)c2C(=O)c2c(NCCN3CCOCC3)ccc(NCCN3CCOCC3)c21 | 0% | – | – | inactive | – |
| O=C1c2c(O)ccc(O)c2C(=O)c2c(NCCO)ccc(NCCO)c21 | – | – | – | – | Activity (P388 [5]): inactive; ILS at 100 mg/kg (P388 [6]): 0% |
| CCN(CC)CCNc1ccc(NCCN(CC)CC)c2c1C(=O)c1c(O)ccc(O)c1C2=O | 88% | 38% | – | – | – |
| COc1cccc2c1C(=O)c1c(O)c3c(c(O)c1C2=O)C[C@@](O)(C(C)=O)C[C@@H]3O[C@H]1C[C@H](N)[C@H](O)[C@H](C)O1 [DAUNORUBICIN] | – | – | – | – | selectivity ratio [9]: 10; minimal effective dose (P388 [13]): 0.52 mg/kg; MTD [14]: 5.2 mg/kg |
| CN(C)CCCNc1ccc(NCCCN(C)C)c2c1C(=O)c1ccccc1C2=O | 0% | 0% | – | – | – |
| O=C1c2c(O)ccc(O)c2C(=O)c2c(NCCNCCNCCO)ccc(NCCNCCNCCO)c21 | – | 35% | inactive | – | ILS at 100 mg/kg (P388 [6]): 73% |
| O=C1c2c(O)ccc(O)c2C(=O)c2c(NCCN3CCNCC3)ccc(NCCN3CCNCC3)c21 | – | 103% | inactive | – | Activity (P388 [5]): inactive; ILS at 100 mg/kg (P388 [6]): 133% |
| CC(C)N(CCNc1ccc(NCCN(C(C)C)C(C)C)c2c1C(=O)c1c(O)ccc(O)c1C2=O)C(C)C | 0% | 0% | inactive | inactive | – |
| O=C1c2ccccc2C(=O)c2c(NCCN3CCCCC3)ccc(NCCN3CCCCC3)c21 | 27% | – | – | inactive | – |
| O=c1[nH]cc(F)c(=O)[nH]1 [FLUOROURACIL] | – | – | – | – | MTD at 96 h [8]: 48 mg/kg; selectivity ratio [9]: 3; minimal effective dose (P388 [10]): 11.4 mg/kg; selectivity ratio at 96 h [11]: 4; Activity (P388 [12]): 70 mg/kg; minimal effective dose (P388 [13]): 88 mg/kg; MTD [14]: 280 mg/kg |
| Cc1ccc2c(c1)C(=O)c1c(NCCN(C)C)ccc(NCCN(C)C)c1C2=O | 0% | – | – | inactive | – |

From ChEMBL document CHEMBL3244336, “Antitumor agents. 1. 1,4-Bis[(aminoalkyl)amino]-9,10-anthracenediones” (J Med Chem, 1979)
